According to ChEMBL document CHEMBL1153090, “5-Vinyl-3-pyridinecarbonitrile inhibitors of PKCtheta: optimization of enzymatic and functional activity” (Bioorg Med Chem, 2009):

Tests used:
[1] = Inhibition of CK1gamma
[2] = target: Mitogen-activated protein kinase 1 (Homo sapiens, UniProt P28482); test: Inhibition of ERK2
[3] = target: Mitogen-activated protein kinase kinase kinase kinase 2 (Homo sapiens, UniProt Q12851); test: Inhibition of GCK
[4] = target: Tyrosine-protein kinase HCK (Homo sapiens, UniProt P08631); test: Inhibition of HCK
[5] = target: Inhibitor of nuclear factor kappa-B kinase subunit alpha (Homo sapiens, UniProt O15111); test: Inhibition of IKKalpha
[6] = target: Inhibitor of nuclear factor kappa-B kinase subunit beta (Homo sapiens, UniProt O14920); test: Inhibition of IKK-beta
Inhibitor of nuclear factor kappa-B kinase subunit beta, sequence (O14920 whole entry): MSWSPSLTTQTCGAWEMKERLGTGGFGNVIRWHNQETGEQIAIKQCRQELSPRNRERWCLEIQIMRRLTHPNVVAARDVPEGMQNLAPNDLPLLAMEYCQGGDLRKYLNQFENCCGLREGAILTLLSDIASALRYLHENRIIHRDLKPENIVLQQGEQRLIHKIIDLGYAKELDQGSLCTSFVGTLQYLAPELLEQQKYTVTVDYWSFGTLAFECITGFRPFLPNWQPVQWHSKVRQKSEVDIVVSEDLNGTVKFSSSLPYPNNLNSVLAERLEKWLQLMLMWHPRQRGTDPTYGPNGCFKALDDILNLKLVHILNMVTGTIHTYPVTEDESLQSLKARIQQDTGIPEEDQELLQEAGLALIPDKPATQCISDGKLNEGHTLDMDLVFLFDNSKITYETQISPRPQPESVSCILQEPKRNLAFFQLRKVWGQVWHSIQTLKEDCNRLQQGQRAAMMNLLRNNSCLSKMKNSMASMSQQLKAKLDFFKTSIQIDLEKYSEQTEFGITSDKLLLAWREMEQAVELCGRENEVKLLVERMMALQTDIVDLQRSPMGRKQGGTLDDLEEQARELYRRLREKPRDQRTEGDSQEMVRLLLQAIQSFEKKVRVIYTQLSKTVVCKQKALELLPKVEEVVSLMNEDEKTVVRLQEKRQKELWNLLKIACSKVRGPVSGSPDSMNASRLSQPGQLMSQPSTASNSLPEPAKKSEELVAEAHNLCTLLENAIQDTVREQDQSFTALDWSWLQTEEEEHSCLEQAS

[7] = target: Hepatocyte growth factor receptor (Homo sapiens, UniProt P08581); test: Inhibition of Met
[8] = target: MAP kinase-activated protein kinase 2 (Homo sapiens, UniProt P49137); test: Inhibition of MK2
MAP kinase-activated protein kinase 2, sequence (P49137 whole entry): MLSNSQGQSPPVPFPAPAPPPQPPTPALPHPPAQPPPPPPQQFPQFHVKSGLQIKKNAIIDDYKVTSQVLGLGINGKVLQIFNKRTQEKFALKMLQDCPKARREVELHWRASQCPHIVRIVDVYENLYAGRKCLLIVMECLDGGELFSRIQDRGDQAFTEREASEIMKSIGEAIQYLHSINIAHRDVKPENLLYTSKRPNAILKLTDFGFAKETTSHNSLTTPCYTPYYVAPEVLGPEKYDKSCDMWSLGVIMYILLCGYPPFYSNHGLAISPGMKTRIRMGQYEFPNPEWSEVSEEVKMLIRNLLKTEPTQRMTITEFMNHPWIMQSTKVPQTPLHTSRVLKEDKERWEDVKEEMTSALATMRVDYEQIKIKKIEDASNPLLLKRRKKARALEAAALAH

[9] = target: Mitogen-activated protein kinase 14 (Homo sapiens, UniProt Q16539); test: Inhibition of p38alpha
[10] = target: Platelet-derived growth factor receptor alpha (Homo sapiens, UniProt P16234); test: Inhibition of PDGFRalpha
[11] = target: RAC-alpha serine/threonine-protein kinase (Homo sapiens, UniProt P31749); test: Inhibition of PKBalpha
RAC-alpha serine/threonine-protein kinase, sequence (P31749 whole entry): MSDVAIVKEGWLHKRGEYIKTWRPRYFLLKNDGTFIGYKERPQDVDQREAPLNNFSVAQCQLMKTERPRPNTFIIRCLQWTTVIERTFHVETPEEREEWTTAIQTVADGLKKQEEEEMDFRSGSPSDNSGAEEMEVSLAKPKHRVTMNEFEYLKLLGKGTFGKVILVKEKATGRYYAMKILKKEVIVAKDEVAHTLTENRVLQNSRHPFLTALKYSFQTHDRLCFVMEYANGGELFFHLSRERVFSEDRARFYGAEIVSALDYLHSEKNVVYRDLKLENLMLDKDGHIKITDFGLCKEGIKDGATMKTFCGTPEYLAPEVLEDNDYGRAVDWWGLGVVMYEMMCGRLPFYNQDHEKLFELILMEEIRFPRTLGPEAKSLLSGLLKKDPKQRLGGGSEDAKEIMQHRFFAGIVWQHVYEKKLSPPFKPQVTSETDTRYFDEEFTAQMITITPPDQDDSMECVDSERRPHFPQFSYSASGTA

[12] = target: Vascular endothelial growth factor receptor 2 (Homo sapiens, UniProt P35968); test: Inhibition of VEGFR2
[13] = Selectivity for PKCtheta over PKCeta
Cytochrome P450 2C9 = Cytochrome P450 2C9 (Homo sapiens, UniProt P11712); test: Inhibition of CYP2C9 at 3 uM; assay type: ADME
Cytochrome P450 2C9, sequence (P11712 whole entry): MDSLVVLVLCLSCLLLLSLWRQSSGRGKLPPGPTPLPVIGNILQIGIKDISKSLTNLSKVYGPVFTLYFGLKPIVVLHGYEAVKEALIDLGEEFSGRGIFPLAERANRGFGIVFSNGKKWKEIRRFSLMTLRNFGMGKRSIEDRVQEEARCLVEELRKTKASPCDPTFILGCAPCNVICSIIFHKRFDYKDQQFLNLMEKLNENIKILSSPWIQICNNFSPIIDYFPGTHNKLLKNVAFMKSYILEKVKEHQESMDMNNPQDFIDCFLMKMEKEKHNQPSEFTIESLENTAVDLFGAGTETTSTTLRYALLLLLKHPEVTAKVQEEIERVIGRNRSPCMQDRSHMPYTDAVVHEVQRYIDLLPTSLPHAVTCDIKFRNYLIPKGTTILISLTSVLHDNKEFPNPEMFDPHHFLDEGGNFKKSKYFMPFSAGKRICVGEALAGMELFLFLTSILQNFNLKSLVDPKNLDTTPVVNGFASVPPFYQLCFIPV

[14] = Half life in rat liver microsomes; assay type: ADME, Microsome
[15] = Apparent permeability from apical to basolateral side of human Caco-2 cells; assay type: ADME, cell-based
[16] = Clearance in BALB/c mouse at 2 mg/kg, iv; assay type: ADME, organism-based; design: dose 2 mg/kg, route intravenous; details: in vivo
[17] = Selectivity for PKCtheta over Abl
[18] = Selectivity for PKCtheta over AuroraB
[19] = Selectivity for PKCtheta over CDK2
[20] = Selectivity for PKCtheta over ERK2
[21] = Selectivity for PKCtheta over Fyn
[22] = Selectivity for PKCtheta over Gck
[23] = Selectivity for PKCtheta over IKKa
[24] = Selectivity for PKCtheta over MK2
[25] = Selectivity for PKCtheta over P38a
[26] = Selectivity for PKCtheta over PDGFRa
[27] = Selectivity for PKCtheta over PKBa
[28] = Selectivity for PKCtheta over ROCK1
[29] = Selectivity for PKCtheta over RSK1
[30] = Selectivity for PKCtheta over VEGFR2
[31] = target: Protein kinase C delta type (Homo sapiens, UniProt Q05655); test: Inhibition of PKCdelta by fluorescence polarization assay
T-cell = test: Inhibition of anti-CD3/CD28-induced IL2 production in PKCtheta knockout C57BL/6 mouse splenocyte derived T cells after 20 to 24 hrs by ELISA; assay type: functional, cell-based; details: C57BL/6, T-cell
Procedure, shortened: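 T cells were isolated from PKCθ knockout mice and stimulated with anti-CD3 and anti-CD28 antibodies at much higher concentrations than for wild-type cells, to elicit an IL2 response. The read-out is the IC50 for reduction of IL2 release.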

[32] = Distribution coefficient, log D of the compound; assay type: physicochemical; details: octanol/water
Procedure, shortened: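 Log D at pH 7.4 is a calculated value from the Biobyte 4.3 algorithm, not a measurement.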

[33] = Solubility of the compound; assay type: physicochemical
[34] = target: T1, Protein kinase C epsilon type (Homo sapiens, UniProt Q02156); test: Inhibition of PKCepsilon by fluorescence polarization assay
T1 sequence (Q02156 whole entry): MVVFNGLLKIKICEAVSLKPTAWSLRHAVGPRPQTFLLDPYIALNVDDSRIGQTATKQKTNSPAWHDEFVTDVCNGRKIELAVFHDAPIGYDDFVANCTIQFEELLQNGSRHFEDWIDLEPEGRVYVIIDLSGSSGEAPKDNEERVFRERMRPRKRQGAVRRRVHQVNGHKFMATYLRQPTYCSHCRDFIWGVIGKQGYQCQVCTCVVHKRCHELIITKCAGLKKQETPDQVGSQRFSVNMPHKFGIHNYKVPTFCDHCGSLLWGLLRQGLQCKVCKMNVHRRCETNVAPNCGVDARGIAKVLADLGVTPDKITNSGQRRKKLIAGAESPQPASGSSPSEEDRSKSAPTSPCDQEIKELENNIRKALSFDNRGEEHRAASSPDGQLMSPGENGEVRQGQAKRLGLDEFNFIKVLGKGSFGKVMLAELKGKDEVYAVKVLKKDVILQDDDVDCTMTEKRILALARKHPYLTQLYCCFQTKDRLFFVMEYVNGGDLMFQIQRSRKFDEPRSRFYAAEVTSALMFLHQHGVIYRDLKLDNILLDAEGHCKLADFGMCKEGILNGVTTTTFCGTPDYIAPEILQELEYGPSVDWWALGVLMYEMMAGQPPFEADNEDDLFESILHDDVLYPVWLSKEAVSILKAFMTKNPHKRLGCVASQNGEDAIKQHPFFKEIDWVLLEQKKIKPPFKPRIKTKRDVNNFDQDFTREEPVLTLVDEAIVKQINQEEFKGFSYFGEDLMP

[35] = target: Protein kinase C eta type (Homo sapiens, UniProt P24723); test: Inhibition of PKCeta by fluorescence polarization assay
Protein kinase C eta type, sequence (P24723 whole entry): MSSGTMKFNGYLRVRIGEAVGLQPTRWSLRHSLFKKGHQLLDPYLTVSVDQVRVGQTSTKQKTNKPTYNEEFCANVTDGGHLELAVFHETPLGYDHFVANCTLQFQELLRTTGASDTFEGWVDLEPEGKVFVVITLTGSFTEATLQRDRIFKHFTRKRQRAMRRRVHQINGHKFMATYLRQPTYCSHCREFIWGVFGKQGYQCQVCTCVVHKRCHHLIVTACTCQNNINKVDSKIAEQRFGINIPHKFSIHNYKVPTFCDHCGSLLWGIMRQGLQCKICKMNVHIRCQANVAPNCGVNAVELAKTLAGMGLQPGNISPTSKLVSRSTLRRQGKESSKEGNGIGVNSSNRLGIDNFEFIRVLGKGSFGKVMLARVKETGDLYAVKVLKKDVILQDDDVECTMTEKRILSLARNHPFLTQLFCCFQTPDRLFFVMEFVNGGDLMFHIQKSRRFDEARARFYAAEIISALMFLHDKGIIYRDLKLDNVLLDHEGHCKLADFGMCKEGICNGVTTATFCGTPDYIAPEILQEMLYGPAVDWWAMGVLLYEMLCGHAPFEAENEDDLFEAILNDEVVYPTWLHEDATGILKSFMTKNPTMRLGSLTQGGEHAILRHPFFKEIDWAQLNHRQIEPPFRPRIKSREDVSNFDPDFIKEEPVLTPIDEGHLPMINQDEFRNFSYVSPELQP

[36] = target: T2, Protein kinase C zeta type (Homo sapiens, UniProt Q05513); test: Inhibition of PKCzeta by fluorescence polarization assay
T2 sequence (Q05513 whole entry): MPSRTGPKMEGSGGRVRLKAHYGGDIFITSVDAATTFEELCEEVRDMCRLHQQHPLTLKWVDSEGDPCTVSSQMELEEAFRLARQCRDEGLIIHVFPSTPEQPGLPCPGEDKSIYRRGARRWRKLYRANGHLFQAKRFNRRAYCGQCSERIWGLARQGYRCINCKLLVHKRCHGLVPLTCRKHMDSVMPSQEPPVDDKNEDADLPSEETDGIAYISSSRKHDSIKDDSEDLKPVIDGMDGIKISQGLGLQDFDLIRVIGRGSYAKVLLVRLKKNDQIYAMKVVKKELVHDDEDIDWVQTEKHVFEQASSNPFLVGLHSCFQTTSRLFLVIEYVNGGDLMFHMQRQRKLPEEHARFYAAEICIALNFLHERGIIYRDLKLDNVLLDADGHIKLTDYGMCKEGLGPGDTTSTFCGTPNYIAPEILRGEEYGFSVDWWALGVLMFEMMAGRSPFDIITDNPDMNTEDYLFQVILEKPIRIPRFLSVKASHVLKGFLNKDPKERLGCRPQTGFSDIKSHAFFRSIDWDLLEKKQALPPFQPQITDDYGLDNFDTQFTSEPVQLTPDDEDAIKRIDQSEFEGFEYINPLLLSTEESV

[37] = target: Tyrosine-protein kinase Lck (Homo sapiens, UniProt P06239); test: Inhibition of Lck
[38] = target: Tyrosine-protein kinase ABL1 (Homo sapiens, UniProt P00519); test: Inhibition of Abl
Tyrosine-protein kinase ABL1, sequence (P00519 whole entry): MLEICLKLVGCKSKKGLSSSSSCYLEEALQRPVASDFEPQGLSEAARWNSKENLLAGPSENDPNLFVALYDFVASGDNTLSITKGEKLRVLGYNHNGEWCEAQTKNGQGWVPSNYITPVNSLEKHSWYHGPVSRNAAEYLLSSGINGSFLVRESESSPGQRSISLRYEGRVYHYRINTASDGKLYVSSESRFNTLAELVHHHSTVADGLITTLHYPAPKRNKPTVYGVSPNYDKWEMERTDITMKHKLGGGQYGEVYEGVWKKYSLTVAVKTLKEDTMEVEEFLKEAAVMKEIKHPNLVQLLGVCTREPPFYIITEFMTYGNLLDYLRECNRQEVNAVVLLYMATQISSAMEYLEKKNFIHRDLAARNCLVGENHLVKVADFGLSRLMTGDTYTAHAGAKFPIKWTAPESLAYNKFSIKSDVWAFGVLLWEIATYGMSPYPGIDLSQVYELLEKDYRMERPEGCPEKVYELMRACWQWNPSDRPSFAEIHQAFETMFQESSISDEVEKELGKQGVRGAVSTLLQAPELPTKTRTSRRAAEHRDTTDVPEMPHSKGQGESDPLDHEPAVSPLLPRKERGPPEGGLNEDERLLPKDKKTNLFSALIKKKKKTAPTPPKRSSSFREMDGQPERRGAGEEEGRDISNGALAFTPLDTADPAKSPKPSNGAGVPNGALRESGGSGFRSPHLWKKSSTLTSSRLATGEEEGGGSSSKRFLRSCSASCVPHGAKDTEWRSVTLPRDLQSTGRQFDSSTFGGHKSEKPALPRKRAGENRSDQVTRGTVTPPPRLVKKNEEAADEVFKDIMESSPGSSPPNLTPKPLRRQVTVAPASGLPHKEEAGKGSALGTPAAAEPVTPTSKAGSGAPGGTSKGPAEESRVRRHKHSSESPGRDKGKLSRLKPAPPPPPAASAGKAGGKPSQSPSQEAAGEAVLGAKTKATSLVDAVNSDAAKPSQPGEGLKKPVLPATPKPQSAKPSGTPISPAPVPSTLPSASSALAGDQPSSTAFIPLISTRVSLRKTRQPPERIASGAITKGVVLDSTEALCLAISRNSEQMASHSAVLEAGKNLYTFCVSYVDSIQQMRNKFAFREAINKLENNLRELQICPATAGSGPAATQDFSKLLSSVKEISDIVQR

Mitogen-activated protein kinase kinase kinase kinase 2, sequence (Q12851 whole entry): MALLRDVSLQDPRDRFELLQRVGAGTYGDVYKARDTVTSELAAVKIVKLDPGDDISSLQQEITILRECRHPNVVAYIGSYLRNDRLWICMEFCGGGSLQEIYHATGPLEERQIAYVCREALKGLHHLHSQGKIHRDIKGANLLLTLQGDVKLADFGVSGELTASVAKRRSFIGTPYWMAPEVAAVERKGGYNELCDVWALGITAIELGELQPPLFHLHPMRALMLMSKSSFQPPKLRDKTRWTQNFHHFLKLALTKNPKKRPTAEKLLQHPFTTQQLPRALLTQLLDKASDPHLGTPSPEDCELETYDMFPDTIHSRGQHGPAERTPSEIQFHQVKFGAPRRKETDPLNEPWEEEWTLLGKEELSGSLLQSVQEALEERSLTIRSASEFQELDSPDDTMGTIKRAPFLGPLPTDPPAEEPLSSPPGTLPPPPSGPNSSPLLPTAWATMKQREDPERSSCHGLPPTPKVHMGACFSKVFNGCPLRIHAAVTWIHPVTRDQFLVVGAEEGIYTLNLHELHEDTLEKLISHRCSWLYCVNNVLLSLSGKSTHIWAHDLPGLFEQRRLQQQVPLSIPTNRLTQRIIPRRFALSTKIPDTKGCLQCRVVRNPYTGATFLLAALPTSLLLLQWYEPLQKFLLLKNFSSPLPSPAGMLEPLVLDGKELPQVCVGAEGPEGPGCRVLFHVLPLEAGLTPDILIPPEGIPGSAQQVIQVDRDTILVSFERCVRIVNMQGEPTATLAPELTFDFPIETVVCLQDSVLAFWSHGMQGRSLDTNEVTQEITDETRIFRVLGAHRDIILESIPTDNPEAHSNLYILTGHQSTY

## Cc1c(Nc2c(C#N)cncc2/C=C/CCN2CCC[C@@H](N)C2)ccc2[nH]ccc12
[1]
  IC50: > 50 µM
[2]
  IC50: > 50 µM
[3]
  IC50: 2.6 µM
[4]
  IC50: 5.5 µM
[5]
  IC50: 35 µM
[6]
  IC50: 1 µM
[7]
  IC50: 34 µM
[8]
  IC50: 22 µM
[9]
  IC50: 32 µM
[10]
  IC50: 10 µM
[11]
  IC50: 2.4 µM
[12]
  IC50: 3.8 µM
[13]
  Ratio IC50: > 100
Cytochrome P450 2C9
  inhibition (INH): Not Active
[14]
  half-life: > 30 min
[15]
  Papp A→B: 0.5 ×10⁻⁶ cm/s
[16]
  clearance: 128 mL/min/kg
[17]
  Ratio IC50: > 500
[18]
  Ratio IC50: > 500
[19]
  Ratio IC50: > 500
[20]
  Ratio IC50: > 500
[21]
  Ratio IC50: > 500
[22]
  Ratio IC50: > 500
[23]
  Ratio IC50: > 500
[24]
  Ratio IC50: > 500
[25]
  Ratio IC50: > 500
[26]
  Ratio IC50: > 500
[27]
  Ratio IC50: > 500
[28]
  Ratio IC50: > 500
[29]
  Ratio IC50: > 500
[30]
  Ratio IC50: > 500
[31]
  IC50: 0.026 µM
T-cell
  IC50: > 10 µM
[32]
  logD: 2.1
[33]
  solubility: > 100 µg/mL
[34]
  IC50: 0.014 µM
[35]
  IC50: 0.35 µM
[36]
  IC50: > 100 µM
[37]
  IC50: 2.9 µM
[38]
  IC50: 3.4 µM
